Measured values taken from ChEMBL document CHEMBL1155135, “Effect of Lamivudine on the plasma and intracellular pharmacokinetics of apricitabine, a novel nucleoside reverse transcriptase inhibitor, in healthy volunteers” (Antimicrob Agents Chemother, 2007).
Values belong to the compound of their own block, whether it stands above or below them.

How the values were obtained:
[1] = tested on: Homo sapiens; test: Tmax in healthy human PBMC assessed as intracellular apricitabine triphosphate level at 600 mg, po administered twice daily for 4 days; type: ADME, organism-based; settings: in vivo, 96 h
Procedure, shortened: (§1)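 PBMC were isolated from triplicate day-4 blood samples taken 2, 4, 8, 12 and 24 h after the morning dose, then extracted in 70/30 methanol-Tris-HCl pH 7.4. Triphosphates were separated by anion-exchange SPE with KCl washes, eluted with 500 mM KCl, and dephosphorylated with alkaline phosphatase at 37°C. Quantitation used HPLC-MS/MS with a labelled triphosphate internal standard; LLOQ 0.0592 pmol/10^6 cells. Cmax/Tmax were read by inspection; t1/2 = ln2/λz.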

[2] = tested on: Homo sapiens; test: Half life in healthy human PBMC assessed as intracellular apricitabine triphosphate level per 10^6 cells at 600 mg, po twice daily coadministered with 300 mg, po Lamivudine once daily for 4 days; type: ADME, organism-based; settings: in vivo, 96 h; procedure, shortened: as §1
[3] = tested on: Homo sapiens; test: Cmin in healthy human PBMC assessed as intracellular apricitabine triphosphate level per 10^6 cells at 600 mg, po administered twice daily for 4 days; type: ADME, organism-based; settings: in vivo, 96 h
[4] = tested on: Homo sapiens; test: Volume of distribution at steady state in healthy human at 600 mg, po twice daily coadministered with 300 mg, po Lamivudine once daily for 4 days; type: ADME, organism-based; settings: in vivo, 96 h
Procedure, shortened: (§2)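 Healthy volunteers took each regimen in random order for 4 days, with washouts of at least 7 days. The day-4 morning dose followed a fast of at least 10 h. Plasma was drawn predose and 0.5–36 h after dosing, and urine was collected to 36 h; both were assayed by validated HPLC. Cmax/Tmax were read from the curves. CLT/F = dose/AUC, CLR = 24-h urinary amount/AUC0-24, Vz/F = dose/(λz·AUC), t1/2 = ln2/λz.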

[5] = tested on: Homo sapiens; test: Cmax in healthy human PBMC assessed as intracellular apricitabine triphosphate level per 10^6 cells at 600 mg, po twice daily coadministered with 300 mg, po Lamivudine once daily for 4 days; type: ADME, organism-based, Blood; set-up: dose 600 mg, route oral; settings: in vivo, 96 h; procedure, shortened: as §1
[6] = tested on: Homo sapiens; test: Renal clearance in healthy human at 600 mg, po twice daily coadministered with 300 mg, po Lamivudine once daily for 4 days; type: ADME, organism-based, Kidney; settings: in vivo, 96 h; procedure, shortened: as §2
[7] = tested on: Homo sapiens; test: Volume of distribution at steady state in healthy human at 600 mg, po administered twice daily for 4 days; type: ADME, organism-based; settings: in vivo, 96 h; procedure, shortened: as §2
[8] = tested on: Homo sapiens; test: Cmin in healthy human PBMC assessed as intracellular apricitabine triphosphate level per 10^6 cells at 600 mg, po twice daily coadministered with 300 mg, po Lamivudine once daily for 4 days; type: ADME, organism-based; settings: in vivo, 96 h
[9] = AUC (0 to 24 hrs) in healthy human at 600 mg, po administered twice daily for 4 days; type: ADME, organism-based; set-up: dose 600 mg, time < 24 hr, route oral; settings: plasma; procedure, shortened: as §2
[10] = Cmax in healthy human at 600 mg, po administered twice daily for 4 days; type: ADME, organism-based; set-up: dose 600 mg, route oral; settings: in vivo; procedure, shortened: as §2
[11] = Renal clearance in healthy human at 600 mg, po administered twice daily for 4 days; type: ADME, organism-based, Kidney; settings: in vivo, read-out: CL_renal (converted); procedure, shortened: as §2
[12] = tested on: Homo sapiens; test: Ratio of Cmax to Cmin in healthy human PBMC assessed as intracellular apricitabine triphosphate level per 10^6 cells at 600 mg, po twice daily coadministered with 300 mg, po Lamivudine once daily for 4 days; type: ADME, organism-based; settings: in vivo, 96 h
[13] = Apparent total oral clearance in healthy human at 600 mg, po administered twice daily for 4 days; type: ADME, organism-based; settings: in vivo; procedure, shortened: as §2
[14] = Tmax in healthy human at 600 mg, po twice daily coadministered with 300 mg, po Lamivudine once daily for 4 days; type: ADME, organism-based; settings: in vivo; procedure, shortened: as §2
[15] = tested on: Homo sapiens; test: Apparent total oral clearance in healthy human at 600 mg, po twice daily coadministered with 300 mg, po Lamivudine once daily for 4 days; type: ADME, organism-based; settings: in vivo, 96 h; procedure, shortened: as §2
[16] = tested on: Homo sapiens; test: Cmax in healthy human PBMC assessed as intracellular apricitabine triphosphate level per 10^6 cells at 600 mg, po administered twice daily for 4 days; type: ADME, organism-based, Blood; set-up: dose 600 mg, route oral; settings: in vivo, 96 h; procedure, shortened: as §1
[17] = tested on: Homo sapiens; test: Tmax in healthy human PBMC assessed as intracellular apricitabine triphosphate level at 600 mg, po twice daily coadministered with 300 mg, po Lamivudine once daily for 4 days; type: ADME, organism-based; settings: in vivo, 96 h; procedure, shortened: as §1
[18] = Tmax in healthy human at 600 mg, po administered twice daily for 4 days; type: ADME, organism-based; settings: in vivo; procedure, shortened: as §2
[19] = Cmax in healthy human at 600 mg, po twice daily coadministered with 300 mg, po Lamivudine once daily for 4 days; type: ADME, organism-based; set-up: dose 600 mg, route oral; settings: in vivo; procedure, shortened: as §2
[20] = tested on: Homo sapiens; test: AUC (0 to 12 hrs) in healthy human PBMC assessed as intracellular apricitabine triphosphate level per 10^6 cells at 600 mg, po administered twice daily for 4 days; type: ADME, organism-based; set-up: dose 600 mg, time < 12 hr, route oral; settings: in vivo; procedure, shortened: as §1
[21] = AUC (0 to 24 hrs) in healthy human at 600 mg, po twice daily coadministered with 300 mg, po Lamivudine once daily for 4 days; type: ADME, organism-based; set-up: dose 600 mg, time < 24 hr, route oral; settings: plasma; procedure, shortened: as §2
[22] = tested on: Homo sapiens; test: Half life in healthy human PBMC assessed as intracellular apricitabine triphosphate level per 10^6 cells at 600 mg, po administered twice daily for 4 days; type: ADME, organism-based; settings: in vivo, 96 h; procedure, shortened: as §1
[23] = tested on: Homo sapiens; test: AUC (0 to 12 hrs) in healthy human PBMC assessed as intracellular apricitabine triphosphate level per 10^6 cells at 600 mg, po twice daily coadministered with 300 mg, po Lamivudine once daily for 4 days; type: ADME, organism-based; set-up: time < 12 hr, dose 600 mg, route oral; settings: in vivo; procedure, shortened: as §1
[24] = tested on: Homo sapiens; test: Ratio of Cmax to Cmin in healthy human PBMC assessed as intracellular apricitabine triphosphate level per 10^6 cells at 600 mg, po administered twice daily for 4 days; type: ADME, organism-based; settings: in vivo, 96 h
[25] = Apparent terminal half life in healthy human at 600 mg, po administered twice daily for 4 days; type: ADME, organism-based; settings: in vivo; procedure, shortened: as §2
[26] = Apparent terminal half life in healthy human at 600 mg, po twice daily coadministered with 300 mg, po Lamivudine once daily for 4 days; type: ADME, organism-based; settings: in vivo; procedure, shortened: as §2
[27] = tested on: Homo sapiens; test: Cmin in healthy human PBMC assessed as intracellular apricitabine triphosphate level per 10^6 cells at 300 mg, po once daily coadministered with 600 mg, po apricitabine twice daily for 4 days; type: ADME, organism-based; settings: in vivo, 96 h
[28] = Cmax in healthy human at 300 mg, po once daily coadministered with 600 mg, po apricitabine twice daily for 4 days; type: ADME, organism-based; set-up: dose 300 mg, route oral; settings: in vivo; procedure, shortened: as §2
[29] = tested on: Homo sapiens; test: Tmax in healthy human PBMC assessed as intracellular apricitabine triphosphate level at 300 mg, po administered once daily for 4 days; type: ADME, organism-based; settings: in vivo, 96 h, in the assay text read “lamivudine” for “apricitabine”; procedure, shortened: as §1
[30] = tested on: Homo sapiens; test: Cmax in healthy human PBMC assessed as intracellular apricitabine triphosphate level per 10^6 cells at 300 mg, po once daily coadministered with 600 mg, po apricitabine twice daily for 4 days; type: ADME, organism-based, Blood; set-up: dose 300 mg, route oral; settings: in vivo, 96 h; procedure, shortened: as §1
[31] = tested on: Homo sapiens; test: Tmax in healthy human PBMC assessed as intracellular apricitabine triphosphate level at 300 mg, po once daily coadministered with 600 mg, po apricitabine twice daily for 4 days; type: ADME, organism-based; settings: in vivo, 96 h; procedure, shortened: as §1
[32] = tested on: Homo sapiens; test: Cmin in healthy human PBMC assessed as intracellular lamivudine triphosphate level per 10^6 cells at 300 mg, po administered once daily for 4 days; settings: in vivo, 96 h
[33] = AUC (0 to 24 hrs) in healthy human at 300 mg, po once daily coadministered with 600 mg, po apricitabine twice daily for 4 days; type: ADME, organism-based; set-up: time < 24 hr, dose 300 mg, route oral; settings: plasma; procedure, shortened: as §2
[34] = tested on: Homo sapiens; test: Cmax in healthy human PBMC assessed as intracellular lamivudine triphosphate level per 10^6 cells at 300 mg, po administered once daily for 4 days; settings: in vivo, 96 h
[35] = tested on: Homo sapiens; test: AUC (0 to 12 hrs) in healthy human PBMC assessed as intracellular lamivudine triphosphate level per 10^6 cells at 300 mg, po once daily coadministered with 600 mg, po apricitabine twice daily for 4 days; settings: in vivo
[36] = AUC (0 to 24 hrs) in healthy human at 300 mg, po administered once daily for 4 days; type: ADME, organism-based; set-up: dose 300 mg, time < 24 hr, route oral; settings: plasma; procedure, shortened: as §2
[37] = Tmax in healthy human at 300 mg, po once daily coadministered with 600 mg, po apricitabine twice daily for 4 days; type: ADME, organism-based; settings: in vivo; procedure, shortened: as §2
[38] = Cmax in healthy human at 300 mg, po administered once daily for 4 days; type: ADME, organism-based; set-up: dose 300 mg, route oral; settings: in vivo; procedure, shortened: as §2
[39] = tested on: Homo sapiens; test: AUC (0 to 12 hrs) in healthy human PBMC assessed as intracellular lamivudine triphosphate level per 10^6 cells at 300 mg, po administered once daily for 4 days; settings: in vivo
[40] = Tmax in healthy human at 300 mg, po administered once daily for 4 days; type: ADME, organism-based; settings: in vivo; procedure, shortened: as §2

Tmax [1]: 3.52 h
t1/2 [2]: 5.06 h
Cmin_PBMC [3]: 0.6 pmol/10^6cells
Vdss [4]: 67.9 L
Cmax [5]: 0.257 pmol/10^6cells
CL renal [6]: 12.2 L/h
Vdss [7]: 67.7 L
Cmin_PBMC [8]: 0.078 pmol/10^6cells
AUC at 24 h [9]: 70900 ng·h/mL
Cmax [10]: 7430 ng/mL
CL renal at 96 h [11]: 192 mL/min
Ratio [12]: 3.54
CL/F [13]: 283 mL/min
Tmax [14]: 1.55 h
CL/F [15]: 18.3 L/h
Cmax [16]: 1.66 pmol/10^6cells
Tmax [17]: 3.14 h
Tmax [18]: 1.76 h
Cmax [19]: 7110 ng/mL
AUC [20]: 13.3 pmol·h/10^6 cells
AUC at 24 h [21]: 65600 ng·h/mL
t1/2 [22]: 6.22 h
AUC [23]: 1.98 pmol·h/10^6 cells
Ratio [24]: 3.28
half-life [25]: 2.72 h
half-life [26]: 2.6 h
SMILES: Nc1ccn([C@H]2CO[C@@H](CO)S2)c(=O)n1 [APRICITABINE]

Cmin_PBMC [27]: 4.52 pmol/10^6cells
Cmax [28]: 3810 ng/mL
Tmax [29]: 4.76 h
Cmax [30]: 9.91 pmol/10^6cells
Tmax [31]: 3.9 h
Cmin_PBMC [32]: 4.35 pmol/10^6cells
AUC at 24 h [33]: 15500 ng·h/mL
Cmax [34]: 9.83 pmol/10^6cells
AUC [35]: 161 pmol·h/10^6 cells
AUC at 24 h [36]: 15700 ng·h/mL
Tmax [37]: 1.02 h
Cmax [38]: 3980 ng/mL
AUC [39]: 154 pmol·h/10^6 cells
Tmax [40]: 1 h
SMILES: Nc1ccn([C@@H]2CS[C@H](CO)O2)c(=O)n1 [LAMIVUDINE]
